Screens (PubChem BioAssay)
procasp3 activ: activates human procaspase-3. activation, % at 8.5 µM. recombinant procaspase-3 D3A, Ac-DEVD-pNA absorbance 405 nm. 0.11% of 330,000 active. AID 463141;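 active means activation above the mean of all tested compounds plus 3 SD, cut at about 21% in these data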;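 further: 0% = DMSO alone and 100% = DMSO wells spiked with extra 5 µM PC-3 D3A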
Target sequence (P42574 whole entry D9A/D28A/D175A): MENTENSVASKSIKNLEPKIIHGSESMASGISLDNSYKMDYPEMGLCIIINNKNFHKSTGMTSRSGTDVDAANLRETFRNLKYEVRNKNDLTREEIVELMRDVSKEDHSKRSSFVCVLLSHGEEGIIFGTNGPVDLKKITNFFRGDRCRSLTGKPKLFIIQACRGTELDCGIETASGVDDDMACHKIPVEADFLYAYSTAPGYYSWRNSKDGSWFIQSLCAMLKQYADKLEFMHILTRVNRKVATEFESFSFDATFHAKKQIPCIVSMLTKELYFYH
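Test system: Procaspase-3 D3A mutant; medium: Zinc-free HEPES/NaCl buffer with 0.01% Triton X-100 at pH 7.4; reagent: DEVD-pNA substrate; doses: one concentration, 8.5 µM nominal, 0.8% DMSO; times: 1 h preincubation plus 2 h reaction at 25 °C; signal: Epi-absorbance at 405 nm of released p-nitroaniline, 0 and 120 min; replicates: singlicate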
aDG glyco up: alpha-DG glycosylation activation. Pro5-aDG cells, alpha-DG glycosylation AlphaScreen (IIH6); 0% Pro5, 100% B10-LARGE cell signal. activation, % at 10 µM. 0.22% of 360,000 active. AID 624168;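 active means activation of at least 8% versus controls, or a plate z-score of at least 8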;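 further: Pro5 are CHO cells carrying HIG-tagged alpha-DG that lacks glycosylation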
GRIN3A LBD mod: modulates the human NR3A ligand-binding domain. NR3A LBD differential scanning fluorimetry, Tm shift; 0% = protein alone, 100% = glycine-bound protein. Tm shift relative to glycine control, % at 25 µM. 2.5% of 340,000 active;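 active means melting temperature shift of at least 10% of the positive control shift, at one fixed dose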
procasp7 counter: counter-screen for procaspase-3 activators: activators of human procaspase-7. P55210. recombinant procaspase-7, Ac-DEVD-pNA absorbance 405 nm; D23A/D198A/D206A triple mutant, cannot self-cleave; scale: DMSO 0, 5 µM enzyme 100. activation, % at 8.5 µM. 0.093% of 330,000 active;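 active means percent activation above the screen-wide mean plus 3 SD, cut at about 25% in these data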
Target sequence (P55210 whole entry D23A/D198A/D206A): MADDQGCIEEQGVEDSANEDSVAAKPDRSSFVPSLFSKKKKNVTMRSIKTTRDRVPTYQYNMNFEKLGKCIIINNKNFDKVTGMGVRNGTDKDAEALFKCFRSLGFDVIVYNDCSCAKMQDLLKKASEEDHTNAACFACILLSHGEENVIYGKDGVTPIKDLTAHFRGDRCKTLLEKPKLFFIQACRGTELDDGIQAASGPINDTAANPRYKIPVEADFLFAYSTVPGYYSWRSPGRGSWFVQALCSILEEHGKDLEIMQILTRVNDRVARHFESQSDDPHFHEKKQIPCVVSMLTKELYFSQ
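buffer or medium = Zinc-free HEPES/NaCl buffer, pH 7.4 | material = Procaspase-7 triple mutant (PC-7 D3A) | input = 2 µM procaspase-7 mutant as dispensed | signal = Epi-absorbance of released pNA at 405 nm, two timepoints | timing = 1 h preincubation, 2 h reaction | replicates = singlicate compound testing | evaluation = % activation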
MPTP block: inhibitors of mitochondrial permeability transition pore | AID 602449 | inhibition, % at 10 µM | isolated mouse mitochondria, Ca2+ swelling absorbance, 30 min | 1.4% of 360,000 active;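 active means inhibition of 50% or more, scaled per plate between neutral and stimulator controls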;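 further: 0% = DMSO wells given calcium and 100% = 1 mM EGTA wells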
* hit, by the source's call; nt = no result given. Rows were chosen to be rich in hits. Some 3.7% of all compounds tested hit in one or more screens of this group.

SMILES	procasp3 activ	aDG glyco up	GRIN3A LBD mod	procasp7 counter	MPTP block
Cc1ccc(CNC(=O)c2nc3nc(C)cc(C)n3n2)cc1	2	0	0	6	-1
Cc1ccc(OCC(O)Cn2c(=N)n(CCN3CCCCC3)c3ccccc32)cc1 (configuration not stated)	1	0	0	-5	-5
O=C(Nc1cccc(NC(=O)c2nccc3ccccc23)c1)c1ccco1	-1	0	19*	-12	0
CSc1nnc2c3cc(F)ccc3n(Cc3ccccc3)c2n1	-1	0	39*	-2	3
C[C@H](CO)N1C[C@H](C)[C@@H](CN(C)C(=O)NC2CCCCC2)Oc2ccc(NC(=O)CCC(F)(F)F)cc2C1=O	10	0	0	8	0
C[C@H](CO)N1C[C@H](C)[C@@H](CN(C)C(=O)Nc2ccccc2)Oc2c(NC(=O)Nc3ccccc3)cccc2C1=O	1	0	-13	-1	-2
Cc1ccc(C(=O)Nc2nnc(-c3ccc(C(C)(C)C)cc3)s2)cc1	6	0	10*	5	-1
COc1ccc(NC(=S)Nc2cc(C)[nH]n2)cc1Cl	-12	0	12*	-35	0
O=C1C=C(c2ccc3[nH]ccc3c2)C[C@@H](c2ccc(F)cc2)C1	-3	0	21*	2	0
O=C(Nc1ccc(Cn2cccn2)cc1)c1ccc(COc2ccccc2Br)cc1	1	1	30*	9	-2
COc1ccc([C@H]2CC(=O)C=C(c3cccc4c3Oc3ccccc3S4)C2)cc1	3	0	-2	-2	0
COc1cc2cc(c1Cl)N(C)C(=O)CC(OC(=O)C(C)N(C)C(C)=O)C1(C)OC1C(C)C1CC(O)(NC(=O)O1)C(OC)C=CC=C(C)C2 (configuration not stated)	nt	0	-2	nt	0
Cc1ccc(C(=O)CSc2ccccn2)cc1	-24	0	11*	-28	0
COc1ccc(C(c2nnnn2C2CCCCC2)N2CCN(C/C=C/c3ccccc3)CC2)cc1 (configuration not stated)	nt	0	nt	nt	0
O=S1(=O)CC(N2CCN(Cc3ccccc3F)CC2)CN1Cc1cn(Cc2cccc(Cl)c2)nn1 (configuration not stated)	nt	0	nt	nt	0
CN(C)c1cccc(C(=O)NNC(=O)C23CC4CC(CC(C4)C2)C3)c1	-3	0	-2	-12	-1
Cc1ccc(C)c(SCC(=O)NC(=O)NC2CCCC2)c1	-2	0	0	6	-1
COc1ccc(NC(=O)c2cccnc2NCCc2ccccc2)cc1	1	0	18*	-1	1
CCC(=O)N1CCc2cc(Br)cc(S(=O)(=O)CC(=O)OC)c21	7	0	14*	-2	1
CSc1ccc(CN(C)C(=O)C(Cc2ccccc2)NC(=O)c2ccccc2)cc1 (configuration not stated)	0	0	14*	10	0
O=C(N/N=C/c1cc2c(cc1Br)OCO2)c1cc2ccccc2o1	-2	2	13*	1	0
CC(C)C[C@@H](CN1CCC[C@H]1CN1C(=O)C(=O)NC[C@@H]1Cc1ccc(O)cc1)N1C[C@H](Cc2ccccc2)N(CC2CCCCCC2)C(=O)C1=O	nt	0	nt	nt	-4
COC(=O)c1sc(=S)n(-c2cc(F)ccc2F)c1N	-8	0	2	-9	-2
CCC(/C=C1\Oc2ccc(OC)cc2N1C)=C\c1sc2ccccc2[n+]1CCCS(=O)(=O)[O-]	nt	0	-1	nt	14
CC(C)CC(=O)NC(=S)Nc1nc(-c2ccc(Cl)cc2)cs1	-1	0	30*	0	6
SMILES	procasp3 activ	aDG glyco up	GRIN3A LBD mod	procasp7 counter	MPTP block
O=C(N/N=C/c1c[nH]c2ccccc12)c1ccccc1	-3	0	18*	4	0
O=C(NC1CCCCC1)C(c1ccccc1)n1c(=O)c(-c2cc3ccccc3[nH]2)nc2ccccc21 (configuration not stated)	nt	1	nt	nt	3
COCCn1c(=NC(=O)c2ccc(S(=O)(=O)N3CCc4ccccc4C3)cc2)sc2cc(S(N)(=O)=O)ccc21	9	2	25*	-3	-17
O=C(N[C@H](C(=O)O)c1ccccc1)C1CCC(Cn2cnc3ccccc3c2=O)CC1 (some centres not stated)	0	0	-1	-4	-1
CCOc1cc(-c2sc(Nc3cc(C)ccc3OC)n[n+]2-c2ccccc2)ccc1OC	-12	0	13*	-26	0
COc1cc(NC(=O)c2ccc3snnc3c2)cc(OC)c1	0	0	19*	0	4
NC(=NCCc1c[nH]c2ccccc12)NC(=O)c1ccc(Cl)cc1	7	0	24*	-19	4
COc1ccc(NC(=O)c2cc(-c3ccc(C)cc3O)n[nH]2)c(OC)c1	0	0	38*	4	0
CCOc1ccc2nc(NS(=O)(=O)c3ccc4c(c3)n(C)c(=O)n4C)sc2c1	-1	0	29*	-6	9
O=C1CN(C(=O)CSc2ccccn2)c2ccccc2N1	9	0	2	-5	-3
Cc1cc(Cl)ccc1Nc1ncccc1C(N)=O	-9	1	151*	5	0
Cc1ccc(Cl)cc1N1CCN(CC(=O)NC2CCCc3ccccc32)CC1 (configuration not stated)	-4	0	10*	0	0
c1ccc2c(c1)ncn2-c1cncnc1	nt	0	nt	nt	0
O=C(O)C1=CC2C=C(Cl)C=CC2OC1=O (configuration not stated)	nt	0	1	nt	0
OC[C@@H]1CN(Cc2ccncc2)C[C@H](n2cnc3c(N4CCCC4)ncnc32)O1	nt	0	nt	nt	0
CCOc1ccc(NC(=O)CN(C)c2ccc(S(=O)(=O)N(C(C)C)C(C)C)cn2)cc1OCC	7	0	17*	6	-2
CCCCC(CC)C(=O)Nc1cc(C(=O)NCCC)ccc1N1CCC2(CC1)CC(c1cccc(Br)c1)=NO2 (configuration not stated)	13	0	2	1	1
CN(C)Cc1c(C(=O)N/N=C/c2ccccc2OCc2c(F)cccc2Cl)nnn1-c1nonc1N	-3	0	1	5	0
O=C(CSc1ncn(-c2ccccc2)n1)Nc1nc2ccccc2s1	1	0	22*	-19	0
CCCNC(=O)c1cc(C2CCCCN2C(=O)c2cc(C(C)(C)C)nn2C)on1 (configuration not stated)	nt	0	nt	nt	1
Nc1ccccc1Nc1cc(-c2ccccc2)nn1-c1cccc(Cl)c1	-5	0	11*	-7	3
O=[N+]([O-])c1ccc(C=NNc2ccc(S(=O)(=O)O)cc2)cc1	nt	0	-19	nt	-2
CC(C)C(NS(=O)(=O)c1c(Cl)cccc1Cl)C(=O)OCC(=O)c1c[nH]c2ccccc12 (configuration not stated)	-1	0	23*	12	32
CCCN(CC(=O)Nc1cc(Cl)ccc1Cl)C(=O)/C=C/c1cc(OC)ccc1OC	14	0	-3	16	0
COc1ccc(NC(=O)C2(C)CCN2C(=O)Cc2ccc(Cl)cc2Cl)cc1OC (configuration not stated)	nt	0	nt	nt	0
